Compound activity deposited in PubChem by several laboratories.
A selection: hits, their analogues and other compounds. The true share with any hit is near 3.8%.
Granule exo inh – lytic granule exocytosis inhibition | TALL-104 LAMP-1 surface exposure, flow cytometry; cells stimulated with thapsigargin and PMA | inhibition, % at 10 µM | 360,000 compounds, 0.66% hits | AID 651702;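 active means inhibition above about 55%, limit read from the data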
T cell modulator – T cell immune modulation candidate; 2C CD8+ T cell-vesicle binding, flow cytometry; hits give low values; response (vesicle binding), % at 7 µM; 330,000 compounds, 0.068% hits; AID 2052;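 active means response, share of CD8 T cells binding vesicles, and their 90th percentile fluorescence all below set limits, cut at about 80% in these data, passing the limit was not always enough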;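 further: values below 100% mean blocked vesicle binding to the CD8+ T cells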
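Assay system – 2C mouse CD8+ T cells · Also added – QL9-loaded Drosophila micro-vesicles · Timing – Cell–vesicle co-incubation 1.5 h at 37 °C, staining 20 min on ice · Signal – flow cytometry of vesicle-bound cells · Measure – percent CD8+ FL2 mean versus row control · Controls – Peptide-free naked vesicles (low) and QL9 vesicles with 0.7% DMSO vehicle (high)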
rCAG RNA binder – molecules binding r(CAG) RNA repeats; r(CAG) RNA repeat, TO-PRO-1 dye displacement fluorescence; AID 651821; inhibition, % at 3 µM; 370,000 compounds, 1.3% hits;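 active means inhibition above the plate cutoff, the mean of all test compounds on that plate plus 3 SD, cut at about 35% in these data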;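 further: 0% = DMSO alone and 100% = 100 µM mitoxantrone as full dye displacement; higher means more dye released from RNA so lower well fluorescence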
MPTP inh – blocks calcium-induced mitochondrial swelling | inhibition, % at 10 µM | 360,000 compounds, 1.4% hits | isolated mouse mitochondria, Ca2+ swelling absorbance, 30 min;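 active means inhibition of 50% or more, scaled per plate between neutral and stimulator controls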;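 further: 0% = DMSO wells given calcium and 100% = 1 mM EGTA wells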
B2AR ag – human beta-2 adrenergic receptor agonism by FAP | P07550 | Am2.2-beta2AR cells, FAP receptor internalization, flow cytometry | response, % (concentration not given with the values) | 340,000 compounds, 0.43% hits | AID 504454;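 active means response above a set limit, near 3 SD of response in nonfluorescent compounds, cut at about 42% in these data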
Target sequence (P07550 whole entry, looked up): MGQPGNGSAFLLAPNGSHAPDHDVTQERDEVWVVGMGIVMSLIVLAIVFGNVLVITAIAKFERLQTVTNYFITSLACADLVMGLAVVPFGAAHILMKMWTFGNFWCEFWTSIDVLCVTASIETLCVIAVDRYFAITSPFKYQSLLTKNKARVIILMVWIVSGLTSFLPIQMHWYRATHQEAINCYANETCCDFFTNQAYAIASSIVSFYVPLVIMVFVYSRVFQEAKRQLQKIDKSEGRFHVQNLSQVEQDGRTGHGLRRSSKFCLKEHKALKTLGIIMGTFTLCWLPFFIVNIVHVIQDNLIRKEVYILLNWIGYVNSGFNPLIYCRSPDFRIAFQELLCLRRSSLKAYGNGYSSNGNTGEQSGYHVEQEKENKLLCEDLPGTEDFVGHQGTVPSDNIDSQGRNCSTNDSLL
V-ATPase pH – alters yeast V-ATPase proton transport | S. cerevisiae, pHLuorin cytosolic pH fluorescence | response, % at 10 µM | 350,000 compounds, 0.37% hits | AID 504577; in the data active means response mostly above about 7.3%, no sharp cut-off; inactive means mostly below about 5.4%; further: actives read high
MPTP counter – Rhodamine 123 counter-screen of mitochondrial pore hits. inhibition, % at 10 µM. 5,000 compounds, 78% hits. isolated mitochondria, membrane potential, Rhodamine 123 fluorescence. AID 624504. shares compounds with MPTP inh; in the data active means inhibition above about 22%;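 further: 0% = DMSO vehicle and 100% = positive control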
MPTP swell DR – dose response confirmation of mitochondrial permeability transition pore inhibitors | shares compounds with MPTP inh | isolated mitochondria swelling, absorbance | IC50, µM | 780 compounds, 58% hits | AID 651561; in the data active means IC50 below about 20 µM
MPTP counter DR – counter-screen for mitochondrial permeability transition pore inhibitors, dose response | shares compounds with MPTP inh | isolated mitochondria counterscreen, fluorescence read-out | IC50, µM | 780 compounds, 49% hits | AID 651564; in the data active means IC50 below about 80 µM
* hit, by the source's call; i = inactive; . = no result given.

SMILES	Granule exo inh	T cell modulator	rCAG RNA binder	MPTP inh	B2AR ag	V-ATPase pH	MPTP counter	others
O=C(Nc1nnc(C(F)(F)F)s1)c1ccc(Br)s1	6	410	5	78*	11	1	75*
COC(=O)[C@]12C[C@H](CC(=O)N3CCN(C(=O)C4CC4)CC3)C(=O)N(Cc3cccc4ccccc34)C1=C[C@H](C(C)C)O[C@@H]2C1CC1	.	.	8	.	.	.	.
O=C(C=Cc1ccccc1Cl)c1ccccc1	-3	.	1	-2	15	1	.
N#Cc1ccc(-c2ccco2)nc1SCc1ccccc1	2	386	13	2	3	1	.
COC(=O)C[C@H]1CC[C@@H]2[C@@H](COc3ccc(NC(=O)Nc4ccccc4OC)cc3C(=O)N2C)O1	.	.	4	.	.	.	.
c1csc(CNc2ncnc3sccc23)c1	-5	223	3	90*	-4	-2	73*
Cc1ccc2cc(CN(CCN(C)C)C(=O)Nc3ccc(Cl)cc3)c(=O)[nH]c2c1	12	i	-4	92*	4	3	100*
CC(C)(C)n1ncc(Oc2ccccc2[N+](=O)[O-])c(Cl)c1=O	-6	188	-4	86*	14	-1	34*
CSc1ccc(NC(=O)NCCCN2CCN(c3ccccc3F)CC2)cc1	2	195	.	62*	12	2	0	MPTP swell DR=i;MPTP counter DR=29*
CC1CC(C)(C)N(C(=O)CN2CCN(C)CC2)c2ccccc21 (configuration not stated)	-2	i	-5	0	-1	0	.
C=CCN1[C@@H](C)COc2cccc(N3CCSCC3)c2S1(=O)=O	.	.	0	.	.	.	.
CC1(C)CC(=O)C(=Cc2cn(CCC#N)nc2-c2ccc(F)cc2)C(=O)C1	28	166	-1	63*	16	2	41*
CC(CCN1CCC(C(O)(c2ccccc2)c2ccccc2)CC1)Oc1cccc(Cl)c1 (configuration not stated)	.	.	4	.	.	.	.
CCOC(=O)c1c(NC(C)=O)sc(C(=O)NC2CCCC2)c1C	-15	205	-2	0	-14	7	.
CC(=O)Oc1c(I)cc(I)cc1C(=O)Nc1ccc(Cl)cc1	15	325	22	70*	26	3	69*
COc1ccc(-c2cn(Cc3ccc(C(=O)NCc4ccc(C)cc4)cc3)c(C(C)N)n2)cc1 (configuration not stated)	-15	153	0	75*	12	-3	-20	MPTP swell DR=10*;MPTP counter DR=>80
CCN1CCN(c2ccc(S(=O)(=O)N3CCCCC3)cc2NC(=O)/C=C/c2ccc(F)cc2)CC1	22	224	-2	78*	24	6	-18	MPTP swell DR=i
O=C(NN=Cc1ccc(F)c(F)c1)c1ccc(NS(=O)(=O)c2cccs2)cc1	-4	476	21	0	0	0	.
O=S(=O)(NCC(Nc1ccc(Cl)cc1)c1ccccc1)c1ccccc1 (configuration not stated)	-1	292	7	75*	0	-2	87*
COc1cccc(CCN2CCC(CNS(=O)(=O)c3cc(-c4cc(C)no4)ccc3OC)CC2)c1	5	633	-5	4	4	0	.
O=C(NCC1CCCCC1)c1cc2ccccc2cc1O	-2	824	9	59*	10	-1	81*
O=C(Nc1ccc(Cl)c(C(F)(F)F)c1)c1ccco1	-2	266	1	81*	-11	8	74*
CCCCNC(=O)c1c(CSc2ccc(Cl)cc2)noc1C(=O)NCCC	-4	375	0	2	-1	-1	.
c1cncc(CNc2ncnc3sccc23)c1	-1	366	2	1	-3	1	.
O=C(NN=Cc1ccccc1C(F)(F)F)c1cc(-c2ccc(Cl)cc2)n[nH]1	.	.	8	.	.	.	.
SMILES	Granule exo inh	T cell modulator	rCAG RNA binder	MPTP inh	B2AR ag	V-ATPase pH	MPTP counter	others
N=C1C(=O)OCC1c1ccccc1NC(=O)c1ccccc1 (configuration not stated)	-6	144	-2	0	-2	2	.
O=C(Nc1ccccc1)Nc1csc2ccccc12	-9	216	12	84*	6	2	85*
COc1ccc(-c2nc(CCNC(=O)c3cccs3)cs2)cc1	-7	492	1	64*	-16	-2	15	MPTP swell DR=i;MPTP counter DR=47*
CCOC(=O)c1sc(=S)n(C)c1NC(=O)c1cccc(Br)c1	6	193	11	51*	4	3	76*
COCCCNC(=O)c1c(N)n(/N=C/c2cccs2)c2nc3ccccc3nc12	1	364	3	-4	23	-21	.
COC(=O)[C@]12C[C@H](CC(=O)N3CCSCC3)C(=O)N(Cc3ccco3)C1=C[C@H](C(C)C)O[C@@H]2C1CC1	.	.	4	.	.	.	.
COc1ccc(-c2nnc(SCC(=O)NN=Cc3c(O)ccc4ccccc34)n2-c2ccc(OC)cc2)cc1	.	.	19	.	.	.	.
FC(F)Oc1ccc(NC(=S)NCc2ccccc2)cc1Cl	0	280	5	100*	4	-3	82*
C=CCN1[C@H](CC(C)C)COc2cc(N3CCSCC3)ccc2S1(=O)=O	.	.	6	.	.	.	.
Cc1ccc(C)c2c1c1ccccc1n2C	-13	656	1	-2	1	1	.
O=C(Nc1ccc(Cl)cc1)NC1CCCC1Cc1ccco1 (configuration not stated)	8	267	.	103*	7	-3	88*
O=C(COc1ccc([N+](=O)[O-])cc1)NNC(=O)c1cccs1	0	238	1	0	13	1	.
O=C(Nc1ccc(Cl)cc1)C1=Cc2cc(Cl)ccc2OC1	0	373	7	99*	-1	1	113*
O=C(CSc1ccc2nnc(-c3ccc(Cl)cc3)n2n1)N1CCc2ccccc21	-3	670	3	-2	2	4	.
Cc1ccc(NC(=O)Nc2nnc(Cc3ccc([N+](=O)[O-])cc3)s2)cc1C	-4	260	26	86*	2	0	63*
COCCCNC(=S)N1CCN(c2nc(-c3ccccc3)cs2)CC1	5	192	-1	2	-3	-3	.
O=C(Nc1ccncc1)Nc1ccc(Cl)cc1	0	0	4	55*	9	-3	98*
